According to ChEMBL document CHEMBL3272023, “Metabolic formation and synthesis of 1-(3-chlorophenyl)-2(4-hydroxyphenyl)-1-methyl-2(2 pyridine)ethanol. A potential hypocholesteremic agent” (J Med Chem, 1976):

What was measured:
Settings in all cases: in vivo
[1] = Drug excretion in Sprague-Dawley rat assessed as radioactivity in urine at 1.71 uCi, ip measured on day 1; type: ADME, organism-based
In short: (§1)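 Three male rats (250 ± 10 g), each in its own metabolic cage with diet and water ad libitum, given 40 mg/kg ³H-labelled drug (1.71 µCi) ip as 1 ml aqueous 0.26% Tween 80 suspension. Urine and feces collected at 11 h, then daily for 13 days. Feces air-dried, powdered, oxidized and counted. Tissues assayed after sacrifice on day 14.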

[2] = Drug excretion in Sprague-Dawley rat assessed as radioactivity in urine at 1.71 uCi, ip measured on day 7; type: ADME, organism-based; in short: as §1
[3] = Drug excretion in Sprague-Dawley rat assessed as radioactivity in feces at 1.71 uCi, ip measured on day 13; type: ADME, organism-based; in short: as §1
[4] = Drug excretion in Sprague-Dawley rat assessed as total radioactivity in feces at 1.71 uCi, ip; type: ADME; in short: as §1
[5] = Retardation factor of the compound in Sprague-Dawley rat urine at 15.6 uCi, ip using hexane-chloroform-acetic acid at 6:3:1 ratio TLC system I; type: physicochemical, organism-based
In short: (§2)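 Urine from two rats (250 g) given 300 mg/kg (15.6 µCi) ip was examined by TLC, directly and before/after enzymatic hydrolysis (pH 5.8, 37°, 72 h). Standards were located by fluorescence quenching. Radioactivity was measured by scintillation counting of 0.5-cm silica gel strips scraped from the plates.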

[6] = Drug metabolism in Sprague-Dawley rat urine at 15.6 uCi, ip using hexane-chloroform-acetic acid at 6:3:1 ratio TLC system I; type: ADME, organism-based; in short: as §2
[7] = Drug metabolism in Sprague-Dawley rat urine assessed as hydroxylated 2-benzylpyridine at 15.6 uCi, ip by gas chromatography-mass spectrometry; type: ADME, organism-based
In short: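 Two rats (250 g) dosed ip at 300 mg/kg (15.6 µCi). Urine hydrolysed at pH 5.8, 37°, 72 h with Helix pomatia glucuronidase/arylsulfatase or bovine liver β-glucuronidase. Preparative TLC in system II; the radioactive band at Rf 0.6 extracted into Et2O and silylated (bis(trimethylsilyl)acetamide/triethylamine). GLC on 3% SE-30, fractions counted, radioactive peak sent to MS.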

[8] = Drug metabolism in Sprague-Dawley rat urine at 15.6 uCi, ip using benzene-methanol at 8:2 ratio TLC system II; type: ADME, organism-based; in short: as §2
[9] = Drug metabolism in Sprague-Dawley rat urine at 15.6 uCi, ip using Et2O TLC system; type: ADME, organism-based; in short: as §2
[10] = Drug excretion in Sprague-Dawley rat assessed as radioactivity in feces at 1.71 uCi, ip measured on day 1

- Drug excretion [1]: 5%
- Drug excretion [2]: < 1%
- Drug excretion [3]: < 1%
- Drug excretion [4]: 25%
- Rf [5]: 0.56
- Drug metabolism [6]: metabolite_notdetected
- Drug metabolism [7]: metabolite_detected
- Drug metabolism [8]: metabolite_detected
- Drug metabolism [9]: metabolite_detected
- Drug excretion [10]: 7%
Compound: CC(O)(c1cccc(Cl)c1)C(c1ccccc1)c1ccccn1 (stereo not given)
